{"source": "ChEMBL document CHEMBL3244156", "about": "“Analgesic and tranquilizing activity of 5,8-disubstituted 1-tetralone Mannich bases” (1977)", "key": {"Rattus norvegicus [1]": {"system": "Rattus norvegicus", "assay": "Analgesic activity in rat assessed as median foot shock required to elicit flinch-jump at 17.8 mg/kg, po after 2 hrs", "type": "functional"}, "Mus musculus [2]": {"system": "Mus musculus", "assay": "Analgesic activity in mouse assessed as tail-flick latency period at 10 mg/kg, ip after 2 hrs by tail flick test", "type": "functional", "settings": "route intraperitoneal"}, "Canis familiaris": {"system": "Canis familiaris", "assay": "Analgesic activity in dog assessed as rippling of skin at 1.62 mg/kg, sc after 2 hrs by radiant heat assay", "type": "functional, Canis lupus familiaris", "settings": "route subcutaneous", "summary_of_the_method": "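Dogs held in a harness with a shaved mid-back patch placed under a concealed radiant heat source. Endpoint is the latency from heat onset to skin \"rippling\". Baseline latency measured in each dog, then retested at 0.5 and 2 h after dosing. Result expressed as % of control.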"}, "Mus musculus [3]": {"system": "Mus musculus", "assay": "Analgesic activity in mouse at 10 mg/kg, ip after 2 hrs by hot plate assay", "type": "functional", "settings": "route intraperitoneal", "summary_of_the_method": "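Mice dropped into a glass cylinder on an aluminum plate held at 57 °C. Timed from foot contact to first hind-foot flick, with a 10-s limit. Observed 0.5 and 2 h after treatment. Value is % of mice failing to react within the limit. At least ten mice per dose.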"}, "Rattus norvegicus [4]": {"species": "Rattus norvegicus", "assay": "Induction of tolerance development in rat assessed as median foot shock required to elicit flinch-jump", "type": "functional, organism-based"}}, "note": "Calls of active or inactive are those of the source. No cut-off for these calls is given here.", "data": [{"molecule": "CN1CC[C@]23c4c5ccc(O)c4O[C@H]2[C@@H](O)C=C[C@H]3[C@H]1C5", "note": "[MORPHINE]", "values": [{"measurement": "Activity", "setting": "Rattus norvegicus [1]", "value": 1.2, "unit": "%"}, {"measurement": "Activity", "setting": "Mus musculus [2]", "value": 80, "unit": "%"}, {"measurement": "Activity", "setting": "Canis familiaris", "value": 155, "unit": "%"}, {"measurement": "Activity", "setting": "Mus musculus [3]", "value": 70, "unit": "%"}, {"measurement": "Activity", "setting": "Rattus norvegicus [4]", "value": "Active"}]}]}
